Screens deposited in PubChem by several laboratories.
A selection: hits, their analogues and other compounds. The true share with any hit is near 2%.
ATG4B inhibitor: inhibitors of human ATG4B cysteine protease; AID 504462; inhibition, % at 8.33 µM; ATG4B cleavage of LC3-PLA2, NBD-HPC fluorescence, 1 h; 340,000 compounds, 0.51% hits; Q9Y4P1; in the data active = inhibition above about 40%
Target sequence (Q9Y4P1 whole entry, looked up): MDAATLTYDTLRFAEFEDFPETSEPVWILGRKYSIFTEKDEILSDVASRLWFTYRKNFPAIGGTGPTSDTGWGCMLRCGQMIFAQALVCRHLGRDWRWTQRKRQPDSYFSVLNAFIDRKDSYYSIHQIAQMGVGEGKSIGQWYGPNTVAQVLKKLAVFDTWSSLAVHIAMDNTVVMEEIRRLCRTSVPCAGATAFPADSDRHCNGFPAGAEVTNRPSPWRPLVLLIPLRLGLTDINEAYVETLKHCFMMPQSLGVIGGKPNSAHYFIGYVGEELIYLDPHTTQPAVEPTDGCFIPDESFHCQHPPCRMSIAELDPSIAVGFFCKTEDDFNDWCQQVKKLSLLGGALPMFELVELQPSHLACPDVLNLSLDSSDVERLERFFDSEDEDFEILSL
HKDC1 inh: HKDC1 (human) hexokinase inhibition | Q2TB90 | recombinant HKDC1, G6PDH/diaphorase resazurin coupled fluorescence | inhibition, % at 20 µM | 340,000 compounds, 0.16% hits | AID 493160;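 active = inhibition above about 35% when tested at 20 µM, limit read from the data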;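 also: plate controls were DMSO wells with enzyme for no effect and DMSO wells lacking enzyme for full effect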
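Test system: Recombinant HKDC1 (HK5) hexokinase enzyme, produced in-house | Input: HKDC1 at 5 µg/mL | Buffer or medium: Tris pH 8.0 buffer with MgCl2, Tween-20, BSA, BME | Schedule: 90 min reaction incubation at room temperature, dark | Technique: Resazurin-to-resorufin fluorescence via G6PDH and diaphorase coupling, 525/613 nm | Controls: DMSO wells with and without enzyme mix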
VIM-2 inhibitor: inhibitors of Pseudomonas aeruginosa VIM-2 metallo-beta-lactamase | 290,000 compounds, 0.89% hits | inhibition, % at 5.6 µM | AID 1527 | purified VIM-2, nitrocefin hydrolysis, epi-absorbance fluorescence;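 active = inhibition above the mean of all tested compounds plus 3 SD, cutoff set per screening run, cut at about 7.5% in these data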;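 also: red hydrolysis product quenches plate fluorescence so inhibitors raise well fluorescence; 0% = enzyme with DMSO and 100% = DMSO without enzyme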
PvdQ inh: blocks Pseudomonas aeruginosa PvdQ acylase activity. 340,000 compounds, 0.063% hits. inhibition, % at 10 µM. purified PvdQ acylase, fluorescence plate reader; in the data active = inhibition above about 30%, passing the limit was not always enough;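 also: 0% = vehicle neutral wells and 100% = reference inhibitor wells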
IMP-1 inhibitor: blocks Pseudomonas aeruginosa IMP-1 metallo-beta-lactamase; AID 1556; 290,000 compounds, 0.45% hits; inhibition, % at 5.6 µM; purified IMP-1, nitrocefin hydrolysis, epi-absorbance fluorescence;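 active = inhibition above the mean plus 3 SD of all compounds in the same screening run, cut at about 4.5% in these data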;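 also: 0% = IMP-1 with DMSO and 100% = DMSO wells lacking enzyme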
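Material – recombinant IMP-1 enzyme, purified · Amount – IMP-1 0.2 nM before substrate addition · Medium – HEPES buffer pH 7.1 with ZnSO4 and Brij 35 · Timing – 25 °C, 15 min preincubation, 25 min reaction · Measured by – plate fluorescence quenching by hydrolysis product, ex 480/em 530 nm · Read-out – percent enzyme inhibition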
beta cell repl: MIN6 beta-cell proliferation induction; MIN6 cells proliferation, ATPlite luminescence, 48 h; cells starved in 0.2% serum; 100% = growth in 10% serum; proliferation, % at 10 µM; 330,000 compounds, 0.29% hits;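 active = compounds whose signal lies at least 3.5 SD above the mean of all wells on their plate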;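 also: 0% = DMSO-treated cells in low-serum medium and 100% = 10% serum control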
Active calls of the source: *; nt = not tested or not shown.

SMILES	ATG4B inhibitor	HKDC1 inh	VIM-2 inhibitor	PvdQ inh	IMP-1 inhibitor	beta cell repl
O=C(NCC(=O)N(c1ccccc1)C(C(=O)NCC1CCCO1)c1ccccc1)c1ccco1 (stereo not drawn)	-18	-1	0	-8	0	6
O=C(NC12CC3CC(CC(C3)C1)C2)c1ccc([N+](=O)[O-])cc1	-1	-6	-1	11	-1	2
Fc1ccccc1Nc1nc2c(s1)CCc1ccccc1-2	nt	nt	-1	nt	-3	nt
COCCNC(=O)C(OC(=O)CC1Sc2ccccc2NC1=O)c1ccccc1 (stereo not drawn)	-6	-6	-3	-13	-4	-2
CC(=O)c1ccc(-n2c(C)c(C(C)=O)c3cc(O)ccc32)cc1	-6	6	10*	-11	-1	3
COC(CSc1nc(N)c2c3c(sc2n1)CN(C)CC3)OC	-4	8	0	4	-1	1
O=C(Cn1c(=O)oc2cc(S(=O)(=O)N3CCCC3)ccc21)NCc1ccc(F)cc1	1	-1	7.9*	-10	-5	-3
O=C(CN1C(=O)/C(=C/c2ccccc2Cl)SC1=S)NC1C=CS(=O)(=O)C1 (stereo not drawn)	4	-10	-3	-13	12*	0
Cc1cc(C)c2c(N)c3cccc(C)c3nc2n1	-2	-5	18*	-12	-1	nt
CC(=O)NC1=C(N(C)C2CCS(=O)(=O)C2)C(=O)c2ccccc2C1=O (stereo not drawn)	2	39*	-1	-11	-5	0
COc1ccc(-c2nc(C#N)c(N3CCC(C)CC3)o2)cc1	3	-1	-5	-15	-2	-6
CCCCC1C2C(=O)N(c3ccc(C)cc3)C(=O)C2ON1c1ccccc1 (stereo not drawn)	-5	3	2	nt	-1	0
N#CCc1ccc(OC(=O)c2ccncc2)cc1	-3	-5	nt	-8	nt	-2
CCn1c(SCC(=O)NC2CCCCC2)nc2ccccc2c1=O	4	-10	-4	-14	-4	1
CCOC(=O)c1cc2c(=O)n3ccccc3nc2n(CCOC)c1=NC(=O)c1ccncc1	-2	-8	13*	-9	-3	2
CCN(CC)CCCNc1nc(-n2nc(C)cc2C)nc2sc3c(c12)CC(C)(C)OC3	-3	6	4	-8	-4	-3
COC(=O)C1CCC(=S)N1C(=O)c1ccccc1 (stereo not drawn)	0	-1	1	-10	20*	-4
CCCn1c2ccccc2c2nnc(SCCN3CCOCC3)nc21	-8	3	6	-7	-3	-2
CCOC1(C)OCC(=O)[C@]2(CCC3C4CCC5=CC(=O)C=CC5(C)C4C(=O)CC32C)O1 (stereo partly drawn)	-2	-6	1	-6	-2	1
Cc1csc2nc(SCC(=O)N3CCN(c4ccccc4)CC3)[nH]c(=O)c12	-6	7	7	-8	-3	-5
Cc1ccc(-n2cc(CN3CCNC(=O)CC3)c(-c3ccc(F)cc3)n2)cc1	3	14	1	-13	-3	-1
CCS(=O)(=O)c1nc(S(=O)(=O)c2ccc(C)cc2)c(N2CCC3(CC2)OCCO3)s1	-1	0	-2	10	-1	3
Cc1cccc(N=C2NC(=O)/C(=C/c3cccn3C)S2)c1C	18	1	-4	-10	-4	-3
N/C(=N\OS(=O)(=O)c1ccc2ccccc2c1)c1ccccn1	4	-6	0	6	-2	nt
COc1ccc(-c2csc(NC(=O)Cc3cccc4ccccc34)c2C(=O)O)cc1	10	1	0	-10	7.7*	nt
SMILES	ATG4B inhibitor	HKDC1 inh	VIM-2 inhibitor	PvdQ inh	IMP-1 inhibitor	beta cell repl
COc1ccc2c(CC(=O)NNC(=O)c3ccc(O)cc3)coc2c1	-3	-3	nt	-17	nt	-1
CCCCNC(=O)CCCN1C(=O)c2cccnc2Sc2ccccc21	-4	-3	1	-9	0	1
CCc1ccc2c(CC(=O)Nc3nnc(C4CC4)s3)coc2c1	-5	-1	-3	-12	61*	2
Cc1cccc(-c2nc(NCCCN(C)C)c3ccccc3n2)c1	4	9	7.8*	-11	-3	-3
O=C(Nc1ccc(Cl)cc1)N1CCN(c2ccccc2)CC1	-13	-1	-1	-16	-4	1
CCc1ccc(C(=O)/C=C2\Sc3ccccc3NC2=O)cc1	56*	-31	-6	-3	-3	0
Cc1ccc2occ(/C=N/NC(=O)c3ccc(Cl)cc3)c(=O)c2c1	-1	-1	-4	-6	0	3
Cc1ccc(-c2c(C(=O)O)c(C(=O)O)c3n2CCC3)cc1	-10	-2	9.8*	-11	-2	-4
O=C(CN1C(=O)/C(=C/c2ccc(F)cc2)SC1=S)NC1C=CS(=O)(=O)C1 (stereo not drawn)	4	-6	-1	3	4.8*	-4
CC(=O)c1sc(NCc2ccccc2)nc1C	3	-4	0	-6	28*	0
CSc1ccc(CN2CCC(O)CC2)cc1	nt	nt	-2	nt	-1	nt
Cc1ccc(N/C(=C\C(=O)c2ccccc2)C(=O)O)cc1	-10	-4	-1	-5	-4	7.1*
S=c1nc[nH]c2c1sc1nc(-c3ccccc3)c3c(c12)CCCC3	19	-6	1	-8	16*	-6
O=C(CSc1nc2ccc(Cl)cc2[nH]1)NCCc1ccccc1	5	3	-6	-6	-2	-2
CC1=NN(c2ccc(Cl)c(C(=O)O)c2)C(=O)/C1=C\c1ccc(-c2ccc(C(=O)O)cc2)o1	10	7	-2	-3	7.7*	nt
CC(=O)C(Cc1ccccc1)NC(=O)COC(=O)CCN1C(=O)C2CC=CCC2C1=O (stereo not drawn)	4	-3	nt	-13	nt	0
CCS(=O)(=O)N1CCN(Cc2ccncc2)CC1	-18	-15	-4	-10	-3	0
Oc1c(Br)cc(Br)cc1C=NCc1ccc(F)cc1	74*	14	-3	-13	-1	-5
Cc1coc2c(C)c3oc(=O)c(CCC(=O)NCCCN4CCOCC4)c(C)c3cc12	-7	-3	11*	-8	-1	-3
O=C(NCCCn1ccnc1)C(=O)NCC1OCCN1S(=O)(=O)c1ccc(Br)cc1 (stereo not drawn)	4	-3	-1	-16	7.0*	-3
CCN1CCN(CCCNC(=O)c2cc3cc4ccc(OC)cc4nc3o2)CC1	-9	-2	3	-16	-2	0
COc1ccc(C2=C(C=O)Cc3ccccc3O2)cc1	5	1	nt	110*	nt	-4
